The source of these data is ChEMBL document CHEMBL1143912, “Synthesis and anti-HIV evaluation of novel 1,3-disubstituted thieno[3,2-c][1,2,6]thiadiazin-4(3H)-one 2,2-dioxides(TTDDs)” (Bioorg Med Chem, 2008).

Series [1] is described as follows: Selectivity index, Ratio of CC50 for human MT4 cells to EC50 for HIV1 3B. It is filed as functional. The method in brief: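 SI is CC50 in mock-infected MT-4 cells divided by EC50 against HIV-1 IIIB. Both come from the same 4-day MTT assay run in parallel in infected (MOI 0.02) and uninfected cells, each as the mean of at least two experiments.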
Series [2] concerns Human immunodeficiency virus 2. Put plainly: Antiviral activity against HIV2 ROD assessed as inhibition of virus-induced cytopathogenicity in MT4 cells after 4 days by MTT assay. It is filed as functional, organism-based. The method in brief: (§1)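 MT-4 cells at 1 × 10⁵ cells/mL infected at MOI 0.02, then immediately plated into wells holding serial concentrations of compound (DMSO stocks, 10 mg/ml). Incubated 4 days at 37 °C, then viable cells read by MTT. EC50 is the concentration protecting 50% of infected cells from viral cytopathicity. Values are means of at least two separate experiments.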

For series [3], the system named is Human immunodeficiency virus 1. Put plainly: Antiviral activity against HIV1 3B assessed as inhibition of virus-induced cytopathogenicity in MT4 cells after 4 days by MTT assay. It is filed as functional, organism-based. The settings on record: Human immunodeficiency virus 1, 3B, MT4, 96 h. The method in brief: as §1
Background: Damage to the host cells serves as the signal in cytopathic effect assays.

The nature of series [4]: Cytotoxicity against human MT4 cells after 4 days by MTT assay. It counts as cell-based. Summed up: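 Uninfected MT-4 cells were run in parallel with the antiviral assay, exposed to serial compound concentrations (DMSO stocks, 10 mg/ml) for 4 days at 37 °C, with viability read by MTT. CC50 is the concentration cutting mock-infected cell viability by 50%. ">" marks the highest concentration tested that was still non-cytotoxic. Values are means of at least two experiments.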
For orientation: Formazan colour is commonly taken as a measure of viable cells.

pEC50: −log10 of the molar value. The source made the active and inactive calls. No cut-off for these calls is given here. A value given as a limit tells only on which side of the number the result lay.

For the compound `CN1c2ccsc2C(=O)N(Cc2ccccc2)S1(=O)=O`, the “Ratio CC50/EC50” value in series [1] came out at 3. Also, the outcome in series [2] was inactive. Further, in series [3], the negative-log EC50 (pEC50) was 4.15. In addition, half-maximal cytotoxicity in series [4] (CC50 at 96 h) was put at 202 µM.
Turning to `N#Cc1ccc(CN2c3ccsc3C(=O)N(Cc3ccccc3)S2(=O)=O)cc1`, the “Ratio CC50/EC50” value in series [1] was less than 1. Further, the outcome in series [2] was inactive. The negative-log EC50 (pEC50) in series [3] is less than 5.07. This compound gave a CC50 at 96 h in series [4] of 8.5 µM.
Turning to `O=C1c2sccc2N(Cc2ccc(Cl)cc2Cl)S(=O)(=O)N1Cc1ccccc1`, the “Ratio CC50/EC50” value in series [1] is on record as 5. Also, the outcome in series [2] was inactive. For the same compound, the pEC50 in series [3] is 4.28. In series [4], it took 247 µM to reach half-maximal cytotoxicity (CC50 at 96 h).
As to `N#CCN1c2ccsc2C(=O)N(Cc2ccccc2)S1(=O)=O`, the “Ratio CC50/EC50” value in series [1] was less than 1. In addition, the result in series [2] was inactive. The pEC50 in series [3] is less than 5.24. The compound further gave a cytotoxic concentration (CC50) at 96 h in series [4] of 5.7 µM.
The corresponding values for `O=C1c2sccc2N(Cc2ccccc2Br)S(=O)(=O)N1Cc1ccccc1` are greater than 37, “inactive”, 5.14 and greater than 270 µM.
On to `O=C1c2sccc2N(Cc2ccccc2)S(=O)(=O)N1Cc1ccccc1`, for which the “Ratio CC50/EC50” value in series [1] is given as less than 1. Moreover, the result in series [2] was inactive. Also, the negative logarithm of the EC50 (pEC50) in series [3] was less than 4.43. Also, in series [4], the cytotoxic concentration (CC50) at 96 h came out at 37.5 µM.
For `O=C1c2sccc2NS(=O)(=O)N1Cc1ccccc1`, the “Ratio CC50/EC50” value in series [1] is on record as less than 1. Besides, in series [2], the outcome was inactive. In addition, in series [3], the negative logarithm of the EC50 (pEC50) is less than 3.43. This compound also gave a CC50 at 96 h in series [4] of 374 µM.
Consider `O=C1c2sccc2N(Cc2ccccc2Cl)S(=O)(=O)N1Cc1ccccc1`, for which the “Ratio CC50/EC50” value in series [1] is greater than 62. Further, the outcome in series [2] was inactive. Further, in series [3], the negative-log EC50 (pEC50) was 5.32. Besides, the half-maximal cytotoxic concentration (CC50) at 96 h in series [4] was greater than 299 µM.
As to `O=C1N(Cc2ccccc2Cl)c2cscc2S(=O)(=O)N1Cc1ccccc1`, the “Ratio CC50/EC50” value in series [1] is greater than 1190. For the same compound, the negative logarithm of the EC50 (pEC50) in series [3] is 7.00. The compound further had a CC50 at 96 h in series [4] greater than 119 µM.
On to `Cc1cn([C@H]2C[C@H](N=[N+]=[N-])[C@@H](CO)O2)c(=O)[nH]c1=O` [ZIDOVUDINE], for which, in series [1], the “Ratio CC50/EC50” value is on record as 50587. In addition, in series [3], the negative-log EC50 (pEC50) is 9.15. Moreover, in series [4], the CC50 at 96 h amounted to 35.6 µM.
Turning to `Cc1ccnc2c1NC(=O)c1cccnc1N2C1CC1` [NEVIRAPINE], the “Ratio CC50/EC50” value in series [1] was found to be 22767. For the same compound, the pEC50 in series [3] was 7.52. Besides, half-maximal cytotoxicity in series [4] (CC50 at 96 h) was put at 683 µM.
For the compound `O=C1c2sccc2N(Cc2ccc(Cl)cc2)S(=O)(=O)N1Cc1ccccc1`, the “Ratio CC50/EC50” value in series [1] is on record as less than 1. The outcome in series [2] was inactive. Besides, in series [3], the negative logarithm of the EC50 (pEC50) is less than 5.09. This compound also yielded a CC50 at 96 h in series [4] of 8.2 µM.
Taken in the same sequence, the figures for `N#Cc1cccc(CN2c3ccsc3C(=O)N(Cc3ccccc3)S2(=O)=O)c1` were greater than 76, “inactive”, 5.40 and greater than 306 µM.
`N#CCN1C(=O)N(Cc2ccccc2)S(=O)(=O)c2cscc21`: in series [1], the “Ratio CC50/EC50” value is on record as 559. Also, the negative logarithm of the EC50 (pEC50) in series [3] is 6.05. Moreover, the 50% cytotoxic concentration (CC50) at 96 h in series [4] turned out to be 503 µM.
Consider `N#Cc1ccccc1CN1c2ccsc2C(=O)N(Cc2ccccc2)S1(=O)=O`, for which the “Ratio CC50/EC50” value in series [1] is reported as greater than 59. The outcome in series [2] was inactive. In series [3], the pEC50 is 5.29. In addition, in series [4], the CC50 at 96 h was greater than 306 µM.
For `O=C1c2sccc2N(Cc2cccc(Cl)c2)S(=O)(=O)N1Cc1ccccc1`, the “Ratio CC50/EC50” value in series [1] is recorded as greater than 51. Besides, in series [2], the outcome was inactive. In addition, in series [3], the pEC50 is 5.23. In series [4], this compound displayed a CC50 at 96 h greater than 299 µM.
Take `O=C1c2sccc2N(Cc2ccc(Br)cc2)S(=O)(=O)N1Cc1ccccc1`: in series [1], the “Ratio CC50/EC50” value is listed as less than 1. In series [2], the result was inactive. In addition, the pEC50 in series [3] is less than 5.18. In addition, it took 6.6 µM to reach half-maximal cytotoxicity in series [4] (CC50 at 96 h).
As to `O=C1c2sccc2N(Cc2ccc([N+](=O)[O-])cc2)S(=O)(=O)N1Cc1ccccc1`, the “Ratio CC50/EC50” value in series [1] is given as less than 1. Besides, the outcome in series [2] was inactive. For the same compound, the pEC50 in series [3] was less than 3.57. Also, the CC50 at 96 h in series [4] was 268 µM.

By pEC50 is commonly meant the EC50 on a negative log10 scale, so that one unit is a factor of ten. One may read the CC50 as the concentration at which the toxic effect on the cells reaches its halfway point. Low readings indicate harm at low concentration, high ones better tolerance by the cells.
